M1 ag: human M1 muscarinic receptor agonists, primary screen, Fluo-8 calcium fluorescence, CHO-K1 cells, HTS; actives 0.33% (n = 360,000); activation, % at 3 µM; CHO-K1 hM1, agonist mode; 0% DMSO, 100% acetylcholine EC100; Muscarinic acetylcholine receptor M1 (Homo sapiens), P11229;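 active = activation above the run's mean compound activation plus 3 SD, cut at about 16% in these data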;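 note: peak over basal fluorescence ratio within a 140 s kinetic read after compound addition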
Target sequence (P11229 whole entry, looked up): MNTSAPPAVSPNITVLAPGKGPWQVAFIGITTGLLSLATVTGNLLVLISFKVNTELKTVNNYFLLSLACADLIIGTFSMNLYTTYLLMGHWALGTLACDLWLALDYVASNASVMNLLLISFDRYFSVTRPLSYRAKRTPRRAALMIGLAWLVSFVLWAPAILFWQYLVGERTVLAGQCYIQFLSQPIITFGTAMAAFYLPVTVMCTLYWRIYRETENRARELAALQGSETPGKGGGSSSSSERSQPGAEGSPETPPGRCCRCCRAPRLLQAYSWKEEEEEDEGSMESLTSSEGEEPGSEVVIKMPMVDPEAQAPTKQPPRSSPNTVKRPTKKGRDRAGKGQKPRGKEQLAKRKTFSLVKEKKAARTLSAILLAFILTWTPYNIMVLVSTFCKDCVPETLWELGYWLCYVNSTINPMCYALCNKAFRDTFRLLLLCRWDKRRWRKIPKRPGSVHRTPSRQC
TAAR1 ag: human TAAR1 agonists, primary screen, Fluo-8 calcium fluorescence, CHO RD-HGA16 cells; vehicle wells 0%, saturating PEA agonist 100%; activation, % at 3 µM; Trace amine-associated receptor 1 (Homo sapiens), Q96RJ0; actives 0.99% (n = 360,000);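 active = activation above the mean activation of all test compounds in the run plus 3 SD, cut at about 38% in these data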
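System: CHO-derived RD-HGA16 cells with stable Gα16 and human TAAR1 / Times: 17-24 h plating, Fluo-8 75 min 37 °C, 30 min RT / Technique: calcium-sensitive Fluo-8 signal, excitation 470-495, emission 515-575 nm / Measure: % activation relative to PEA EC100 response / Benchmarks: DMSO and PEA EC100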
TAAR1 antag: human TAAR1 antagonists, primary screen, Fluo-8 calcium fluorescence, CHO RD-HGA16 cells; Trace amine-associated receptor 1 (Homo sapiens), Q96RJ0; antagonist; inhibition, % at 3 µM; actives 1.5% (n = 360,000);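 active = inhibition above a per-plate cutoff, the mean inhibition of test compounds on that plate plus 3 SD, cut at about 49% in these data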;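 note: 0% = DMSO plus EC80 beta-PEA response and 100% = DMSO alone without agonist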
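Test system: CHO RD-HGA16 cells bearing hTAAR1 | Reagent: β-PEA, EC80 | Compound dosing: 3 µM, single point | Schedule: Dye loading 75 min at 37 °C, then 30 min room temperature | Signal: Calcium fluorescence with Fluo-8 | Evaluation: Percent inhibition of PEA-evoked calcium signal, max/basal emission ratio | Control set: DMSO-only wells and EC80 β-PEA-stimulated wells | Repeats: Singlicate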
M1 antag: human M1 muscarinic receptor antagonists, primary screen, CHO-K1 cells, Fluo-8 calcium fluorescence, 1536-well | Muscarinic acetylcholine receptor M1 (Homo sapiens), P11229 | CHO-K1 hM1, ACh EC80 antagonist | inhibition, % at 3 µM | actives 1.3% (n = 360,000) | AID 588852, 2011;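 active = percent inhibition above its own plate's cutoff, namely the mean of that plate's compound wells plus 3 SD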;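 note: peak over basal fluorescence ratio during 140 s after agonist addition; 0% = ACh EC80 plus DMSO and 100% = DMSO alone without agonist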
M1 PAM: human M1 muscarinic receptor positive allosteric modulators, primary screen, CHO-K1 cells, Fluo-8 calcium fluorescence, 1536-well | Muscarinic acetylcholine receptor M1 (Homo sapiens), P11229 | CHO-K1 hM1, ACh EC20; 0% = ACh EC20, 100% = maximal ACh | activation, % at 3 µM | actives 0.088% (n = 360,000) | AID 588819, 2011; in the data active = activation above about 19%, passing the limit was not always enough
The depositor's hits bear a star. In the library only some 3.4% were active in any assay of this set; here they are far more common.

COc1ccc(C(c2nnnn2C2CCCC2)N2CCN(C(=O)c3ccco3)CC2)cc1OC (stereo unspecified) was read as M1 ag -3, TAAR1 ag 2, TAAR1 antag 8, M1 antag -11 and M1 PAM 7.
For CCOC(=O)Nc1ccc2c(c1)N(C(=O)N1CCN(C)CC1)c1ccccc1CC2 the results were M1 ag 1, TAAR1 ag 5, TAAR1 antag -15, M1 antag 49* and M1 PAM -16.
`CC(=O)NC(C)CCc1ccccc1` (stereo unspecified) gave M1 ag -4, TAAR1 ag 1, TAAR1 antag -30, M1 antag 1 and M1 PAM 4.
`Cc1ccc(NC(=O)CN(C)C(=O)c2cc(-c3ccccc3)nn2-c2ccccc2)cc1` gave M1 ag -4, TAAR1 ag 2, TAAR1 antag 33, M1 antag -3 and M1 PAM 3.
`C[C@@H](CN1CCC[C@H]1CN1C(N)=NC[C@@H]1Cc1ccccc1)N1C[C@@H](Cc2ccccc2)N(CCc2ccc(Cl)c(Cl)c2)C1=N` gave M1 ag -8, M1 antag 68* and M1 PAM -29.
For O=C1CCC(c2ccccc2)(C2CCN(Cc3ccccc3)CC2)C(=O)N1 (stereo unspecified) the results were M1 ag -6, TAAR1 ag 1, TAAR1 antag -5, M1 antag 98* and M1 PAM -24.
`COc1ccccc1NC(=O)Nc1nnc([C@H]2C[C@H](O)[C@@H](CO)O2)s1` gave M1 ag -2, TAAR1 ag 3, TAAR1 antag -33, M1 antag 2 and M1 PAM -1.
For O=C(Nc1ccc2c(c1)CCCN2C(=O)c1ccccc1)c1ccccc1 the results were M1 ag -1, TAAR1 ag 12, TAAR1 antag 58*, M1 antag 16 and M1 PAM -6.
For Cc1ccnc(NC(=O)c2ccc3c(c2)C(=O)N(CCC(C)C)C3=O)c1 the results were M1 ag -1, TAAR1 ag 0, TAAR1 antag 1, M1 antag -20 and M1 PAM 17.
`O=C(NC1CCN(Cc2ccccc2)CC1)C1COc2ccccc2O1` (stereo unspecified) gave M1 ag -7, TAAR1 ag 12, TAAR1 antag 16, M1 antag 83* and M1 PAM -22.
O=C(Nc1cccc(-c2csc(Nc3ccc(Cl)cc3)n2)c1)c1cc([N+](=O)[O-])cc(C(F)(F)F)c1 was read as M1 ag -6, TAAR1 ag 10, TAAR1 antag 28, M1 antag 0 and M1 PAM 1.
Screening Cc1ccc(CN2C(=O)[C@@H]3Cc4c([nH]c5ccccc45)C(C)(C)N3C2=O)cc1 returned M1 ag 12, TAAR1 ag 12, TAAR1 antag 16, M1 antag 0 and M1 PAM 17.
COc1ccccc1-c1csc(C(C)(O)c2ccccc2)n1 (stereo unspecified) was read as M1 ag -8, TAAR1 ag -1, TAAR1 antag -33, M1 antag -10 and M1 PAM 4.
`COc1cc2[nH]c(=O)n(C3CCCCC3)c(=O)c2cc1OC` gave M1 ag 0, TAAR1 ag 7, TAAR1 antag -26, M1 antag 12 and M1 PAM -5.
COc1ccc(N2C(=O)CCC(C(=O)NCCN3CCOCC3)C2c2ccc(OC)c(OC)c2)cc1 (stereo unspecified) was read as M1 ag -2, TAAR1 ag 6, TAAR1 antag -12, M1 antag 22* and M1 PAM -4.
Screening c1ccc(-c2nnnn2-c2ccccc2)cc1 returned M1 ag -5, TAAR1 ag 1, TAAR1 antag -6, M1 antag -13 and M1 PAM 7.
`CCN(CC)CCN1C(=O)c2ccccc2NC1c1ccc(F)cc1` (stereo unspecified) gave M1 ag -7, TAAR1 ag 3, TAAR1 antag 3, M1 antag -6 and M1 PAM -2.
Cc1cc(C)c(-c2csc(NC(=O)c3cc([N+](=O)[O-])ccc3N3CCOCC3)n2)c(C)c1 was read as M1 ag -10, TAAR1 ag 5, TAAR1 antag -3, M1 antag 59* and M1 PAM -30.
O=C1N(Cc2cccc(Cl)c2)C[C@@H]2C[C@@H](c3ccsc3)N3CCC[C@@]123 was read as M1 ag -12, TAAR1 ag -1, TAAR1 antag -13, M1 antag 34* and M1 PAM -30.
Screening O=C(NCc1ccccc1)c1cccc2c1C(=O)c1ccc(/C=C/c3ccccc3)cc1S2(=O)=O returned M1 ag -3, TAAR1 ag 14, TAAR1 antag 58*, M1 antag 4 and M1 PAM 0.
CC(C)[C@@H]1CN=C(N)N1C[C@@H]1CCCN1C[C@H](C)N1C[C@@H](Cc2ccccc2)N(CCc2ccc(Cl)c(Cl)c2)C1=N was read as M1 ag -11, M1 antag 46* and M1 PAM -29.
`COc1ccc(NC(=O)NN2CCOCC2)cc1OC` gave M1 ag -2, TAAR1 ag 6, TAAR1 antag 63*, M1 antag 2 and M1 PAM 3.
Screening CCC(C)(C)NC(=O)C(c1ccc(F)cc1)N(Cc1ccco1)C(=O)c1snc(C(N)=O)c1N (stereo unspecified) returned M1 ag -6, TAAR1 ag 2, TAAR1 antag 2, M1 antag -6 and M1 PAM 4.
For CC(=O)Nc1ccc(NC(=O)C(C)OC(=O)c2ccc(S(=O)(=O)N3CCCCC3)cc2)cc1 (stereo unspecified) the results were M1 ag -7, TAAR1 ag 2, TAAR1 antag -6, M1 antag -1 and M1 PAM 2.
`Cc1cc(C)n2nc(CCc3ccccc3)nc2n1` gave M1 ag -4, TAAR1 ag 12, TAAR1 antag -7, M1 antag -5 and M1 PAM 8.
COCCCNC(=O)C[C@@H]1C[C@@]2(C(=O)OC)CC(C)(C)CC=C2N(Cc2ccccc2)C1=O was read as TAAR1 ag 3 and TAAR1 antag -22.
CC(C)CC(NC(=O)C(CC(C)C)NC(=O)OC(C)(C)C)C(=O)O (stereo unspecified) was read as M1 ag -2, TAAR1 ag 12, TAAR1 antag -6, M1 antag -21 and M1 PAM 0.
Screening CC(CCc1ccc(O)cc1)NCc1ccc(Br)cc1 (stereo unspecified) returned M1 ag -8, TAAR1 ag 6, TAAR1 antag 0, M1 antag 32* and M1 PAM -24.
